The source of these data is article PMC4027032 (Journal of the American Chemical Society, 2011).

Usually pIC50 stands for the IC50 on a negative log10 scale, so that one unit is a factor of ten. A lower pIC50 goes with a large IC50.

The structures appear in SMILES notation. pIC50: −log10 of the molar value.

The conditions of series [1]: λirr = 400 nm; cited from earlier work.
In the next series the target is T1, papain (Carica papaya, UniProt P00784).
T1 sequence (P00784 134-345): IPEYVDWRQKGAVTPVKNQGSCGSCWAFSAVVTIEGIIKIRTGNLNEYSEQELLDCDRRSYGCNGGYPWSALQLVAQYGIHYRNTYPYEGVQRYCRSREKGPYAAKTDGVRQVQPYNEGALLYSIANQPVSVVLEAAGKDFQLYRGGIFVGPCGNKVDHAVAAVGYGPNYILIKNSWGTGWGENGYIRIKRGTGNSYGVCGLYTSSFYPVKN
The experiment in a line: Papain inhibition, chromogenic substrate BAPNA. The format is biochemical. Conditions: inhibitor 1 alone; papain 650 nM, phosphate buffer pH 6.5, 11% DMSO.

The next series addresses human cathepsin B (Homo sapiens, UniProt P07858). The experiment in a line: Cathepsin B inhibition, fluorogenic substrate Z-Arg-Arg-AMC. The note with it: 1 alone; acetate buffer pH 6.0, cat B 8 nM, 1% DMSO. It counts as biochemical. An outline of the steps: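 Human cathepsin B at 8 nM in 0.4 M acetate buffer (pH 6.0, 4 mM EDTA, 8 mM DTT, final 1% DMSO), with Z-Arg-Arg-AMC at 100 μM. Reactions were run in the dark or after 10 min irradiation of the test compound (250 W tungsten halogen lamp, >395 nm, H2O filter). IC50 came from a sigmoidal fit of activity versus log[inhibitor], with 100% set by the no-inhibitor control.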

A further series concerns the target T2, human cathepsin K (Homo sapiens, UniProt P43235).
T2 sequence (P43235 115-329): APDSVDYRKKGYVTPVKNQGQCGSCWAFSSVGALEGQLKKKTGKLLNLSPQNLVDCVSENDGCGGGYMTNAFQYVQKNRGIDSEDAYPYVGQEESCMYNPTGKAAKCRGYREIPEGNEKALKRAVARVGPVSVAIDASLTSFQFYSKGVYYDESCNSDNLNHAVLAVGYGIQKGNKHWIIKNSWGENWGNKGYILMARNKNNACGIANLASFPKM
The experiment in a line: Cathepsin K inhibition, fluorogenic substrate Z-Gly-Pro-Arg-AMC. It counts as biochemical. The note with it: 1 alone; acetate buffer pH 5.5, cat K 20 nM, 1% DMSO. An outline of the steps: (§1)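 Human cathepsin K or L at 20 nM in 0.4 M acetate buffer (pH 5.5, 4 mM EDTA, 8 mM DTT, final 1% DMSO). Substrates at 100 μM were Z-Gly-Pro-Arg-AMC for K and Z-Phe-Arg-AMC for L. Reactions were run in the dark or after 10 min irradiation (250 W tungsten halogen lamp, >395 nm, H2O filter). IC50 came from a sigmoidal fit versus log[inhibitor], with 100% set by the no-inhibitor control.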

Another series has as its target human cathepsin L (Homo sapiens, UniProt P07711). The experiment in a line: Cathepsin L inhibition, fluorogenic substrate Z-Phe-Arg-AMC. The format is biochemical. The note with it: 1 alone; acetate buffer pH 5.5, cat L 20 nM, 1% DMSO. An outline of the steps:
as §1

In series [2] the target is human cathepsin B in DU145 lysates (Homo sapiens, UniProt P07858). The series can be described thus: Cathepsin B activity in DU145 cell lysates, Z-Arg-Arg-AMC. The format is biochemical. The note with it: 1 alone; DU145 lysate. The method in brief:
(§2)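 Cathepsin B activity was measured in DU145 or hBMSC cell lysates with fluorogenic Z-Arg-Arg-AMC at 100 μM, run in the dark or after the test compound was irradiated for 10 min with a 250 W tungsten halogen lamp (>395 nm, H2O filter). Activity was plotted against log[inhibitor] and fit to a sigmoidal curve to give IC50, with 100% set by the no-inhibitor control.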

In series [3] the target is human cathepsin B in hBMSC lysates (Homo sapiens, UniProt P07858). The experiment in a line: Cathepsin B activity in hBMSC lysates, Z-Arg-Arg-AMC. The format is biochemical. The note with it: 1 alone; hBMSC lysate. An outline of the steps: as §2

Chain of human cathepsin L (P07711 114-333): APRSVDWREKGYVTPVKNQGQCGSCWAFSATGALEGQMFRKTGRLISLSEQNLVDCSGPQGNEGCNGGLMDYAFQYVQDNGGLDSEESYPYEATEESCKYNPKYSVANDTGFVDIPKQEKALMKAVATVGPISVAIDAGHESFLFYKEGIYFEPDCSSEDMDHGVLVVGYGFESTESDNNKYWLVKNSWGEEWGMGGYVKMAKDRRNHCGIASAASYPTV

Regarding `CC#N.CC#N.[Cl-].[Cl-].[Ru+2].c1ccc(-c2ccccn2)nc1.c1ccc(-c2ccccn2)nc1` [cis-[Ru(bpy)2(MeCN)2]Cl2], the “overall photoaquation quantum yield ΦR→P” value in series [1] was 0.21.
With `CC(=O)N[C@@H](Cc1ccccc1)C(=O)NCC#N` [compound 1, Ac-Phe-NHCH2CN, reference compound], the pIC50 on papain was 6.20; against human cathepsin B, 3.88; against human cathepsin K it was 4.92; at human cathepsin L, 4.14; in series [2], 3.74; in series [3], 3.74.
